Test results from PubChem BioAssay.
Unmarked numbers belong to inactive results. Records with an inconclusive call do not appear. Calls of active or inactive are those of the source.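 The calls were made as follows, unless noted: active = RAM network inhibition above 8.4% in each of two replicates, 3 SD over the compound average; inconclusive = above 8.4% inhibition in only one replicate; inactive = 8.4% inhibition or less in each replicate.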

Columns and labels:
[1] = OD615 S. cerevisiae growth inhibition, permissive medium, pilot counter-assay, permissive growth control for S. cerevisiae lifespan shortening project (AID 705;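 active = growth inhibition above 25% in both replicates, a cutoff set 3 SD above the mean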); settings: OD615, 24 h, at 10 µM, active compounds read high
In short: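 System: S. cerevisiae with engineered DeaD lifespan system. Medium: SC raffinose/galactose permissive medium. Doses: single compound dose of 10 µM, 0.25% DMSO final. Schedule: 24 h exposure, 30 °C. Measured by: OD615 turbidity read. Read-out: growth inhibition.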

[2] = Restrictive medium S. cerevisiae growth inhibition, OD615, pilot screen of yeast lifespan reduction project, restrictive growth control (AID 706;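 active = growth inhibition above a set limit, 3 SD over mean compound inhibition, in both replicates, cut at about 43% in these data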;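 also: modified DeaD lifespan yeast strain shifted to restrictive glucose medium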); settings: OD615, 48 h, at 10 µM, active compounds read high
In short: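 Assay system – genetically modified Saccharomyces cerevisiae, DeaD replicative lifespan assay strain · Medium – CSMM-D glucose medium · Doses – 10 µM compound, 0.25% DMSO · Times – 4 h pre-incubation, 48 h exposure at 30 °C · Signal – optical density at 615 nm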

[3] = viability gain of MRP-1-high H69AR cells under doxorubicin, pilot screen, MRP-1 activator project, CellTiter-Glo, duplicate (AID 807;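 active = viability increase at or above a cutoff of the median across tested compounds plus 3 SD, cut at about 8.5% in these data, passing the limit was not always enough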;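 also: compound pretreatment 18-22 h then 72 h combined with doxorubicin; 0% = doxorubicin alone and 100% = vehicle without doxorubicin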); settings: H69AR viability with doxorubicin, CellTiter-Glo luminescence; at 10 µM; active compounds read high
[4] = growth suppression of beta-catenin knockout HCT116, pilot screen, human colon tumor cells (AID 823;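 active = cell viability at or below a set limit in both duplicate runs, the limit being the all-compound median minus 4 SD, cut at about 23% in these data, passing the limit was not always enough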;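 also: 0% = wells killed by 20 µM Hyamine and 100% = untreated DMSO cell wells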); settings: CellTiter-Glo, 60 h, at 10 µM, active compounds read low
[5] = growth suppression of PTEN-deleted HCT116, pilot screen, cell-based, HCT116 clonal line, CellTiter-Glo (AID 824;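 active = viability at or below 27.92% in each of two runs, the all-compound median minus 4 SD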;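 also: 0% = 20 µM Hyamine control and 100% = vehicle cell control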); settings: 60 h, at 10 µM, active compounds read low
[6] = inhibitors of the yeast RAM network, pilot screen, dse1pr::URA3 reporter, 5-FOA selection (AID 869;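 active = inhibition over a set limit, the all-compound mean plus 3 SD, in both replicate runs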;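 also: 0% = DMSO wells with no growth and 100% = 10 µM 1-NA-PP1 with full growth; RAM network block rescues cells from 5-FOA so hits raise OD615 growth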); settings: S. cerevisiae dse1pr::URA3 5-FOA growth, OD615, 2 d; at 10 µM; active compounds read high; strain carries analog-sensitive mutant Cbk1 kinase
[7] = RAM signaling pathway blockade in yeast – S. cerevisiae, Pdr1DBD-CYC8 efflux-inhibited sensitized strain, primary screen (AID 1298);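 also: 0% = DMSO untreated cells without growth and 100% = 10 µM 1-NA-PP1 full growth; higher means more yeast growth rescued from 5-FOA killing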; settings: S. cerevisiae cbk1-as DSE1-URA3 strain, 5-FOA growth OD615, 2 d; at 50 µM; active compounds read high

Compound | growth inhibition [1] | growth inhibition [2] | viability increase [3] [%] | viability [4] | viability [5] | inhibition [6] [%] | RAM network inhibition [7] [%]
CCOC(=O)c1cn(-c2ccccc2)nc1-c1cccnc1 | -13.6% | -8.75% | -3.34 | 106% | 93.5% | 1.63 | 7.28
CCCCCn1c(CCNC(=O)c2cccs2)nc2ccccc21 | -9.44% | -0.75% | -2.25 | 94.2% | 86.4% | 2.39 | 0.13
Cc1cccc(Cn2c(N3CCCCC3C)nc3c2c(=O)[nH]c(=O)n3C)c1 (stereo not given) | -17.5% | -16.4% | -5.08 | 89.3% | 78% | 0.805 | 2.4
COc1ccccc1C1(CC(=O)O)CCOC(C)(C)C1 (stereo not given) | -2.27% | -9.79% | -1.61 | 90.9% | 92.2% | 0.095 | -1.44
CCN(CCNC(=O)C1CCN(c2nnc(-n3cccc3)s2)CC1)c1ccccc1 | -4.1% | -6.63% | -3.79 | 90.6% | 92.7% | 0.38 | 8.71
Cn1c(=O)c(C(=O)Nc2ncccn2)c(O)c2ccccc21 | 39.2% (active) | 63.5% (active) | -3.95 | 87.1% | 89.5% | 0.475 | -1.44
O=C1CC(c2ccco2)CC(O)=C1C=NCC1CCNCC1 (stereo not given) | -17.1% | -5.49% | 1.85 | 102% | 101% | 0.37 | 3.8
CC1Cc2ccccc2N1C(=O)Cn1cnc2ccccc2c1=O (stereo not given) | 3.42% | -17.3% | 0.12 | 99.4% | 93.3% | -0.455 | -0.47
Cc1ccc(NC(=O)c2cc(NC(=O)C3CC=CCC3C(=O)O)ccc2N2CCOCC2)cc1 (stereo not given) | -11.6% | -5.87% | -3.64 | 97.3% | 95.1% | 1.23 | 2.82
CCC(=O)c1ccc(N2CCN(C(=O)COc3ccc(F)cc3)CC2)c(F)c1 | -5.39% | -3.45% | -2.21 | 73.7% | 82.5% | 1.71 | 5.92
COc1cccc(OC)c1C(=O)Nc1ccc2c(c1)OCCO2 | -8.21% | 0.395% | -0.21 | 99.8% | 95.9% | 1.23 | 0.51
Cc1ccc(Cc2c(C)nc3nc(SCC(=O)NCc4ccco4)nn3c2C)cc1 | 10.4% | 12.9% | -6.46 | 13.2% (active) | 10.9% (active) | 0.455 | 5.24
COc1ccc(C)cc1NC(=O)CSc1nnc(-c2ccc(OC)c(OC)c2)n1N | 3.19% | 14% | -1.57 | 102% | 98.9% | 0.235 | 7.82
COc1ccccc1-c1c(C#N)c(SCC(=O)N2CCCC2)nc(C)c1C(N)=O | -2.97% | -7.78% | -0.18 | 101% | 98.2% | 1.73 | 1.04
CC(=O)/C(C(=N)N1CCN(C(c2ccccc2)c2ccccc2)CC1)=C(\C)O | -2.42% | -7.72% | -2.93 | 102% | 91.2% | -0.395 | 2.41
